The nature of experiment [1]: Inhibition of Saccharomyces cerevisiae FL100 wild type OSC using [14C]-(3S)-2,3-oxidosqualene as substrate. The procedure, abridged: (§1)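 Homogenates of yeast cultures (SMY8 expressing human or T. cruzi OSC; wild-type S. cerevisiae FL100) incubated with radiolabelled 2,3-oxidosqualene at increasing inhibitor concentrations; IC50 as mean of two separate experiments, each in duplicate.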

The subject of a further experiment is Yarrowia lipolytica. Put plainly: Inhibition of ergosterol biosynthesis in Yarrowia lipolytica DSM 1345 at 0.2 to 0.5 times MIC after 48 hrs by GC-MS analysis. Format: functional, organism-based. The method, boiled down:
(§2)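 Whole-cell sterol-pattern assay analogous to the cholesterol one, run on S. cerevisiae, Yarrowia lipolytica and Candida glabrata; accumulation of precursor sterols and cellular ergosterol content followed.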

The test system of a further experiment is HL-60. In words: Inhibition of total cholesterol biosynthesis in human HL60 cells assessed as incorporation of 2-13C-acetate by GC-MS analysis. In kind it is functional, cell-based. The procedure, abridged: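 HL-60 cells incubated with inhibitor in presence of 2-13C-acetate; newly made 13C-labelled cholesterol distinguished from unlabelled pre-existing cholesterol by GC-MS after extraction; IC50 for total cholesterol biosynthesis derived; triplicate experiments.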

For another experiment, the system named is Saccharomyces cerevisiae. Put plainly: Inhibition of ergosterol biosynthesis in Saccharomyces cerevisiae DSM 1333 at 0.2 to 0.5 times MIC after 48 hrs by GC-MS analysis. Format: functional, organism-based. The method, boiled down:
as §2

Experiment [2] deals with T1, Lanosterol synthase (Homo sapiens) (UniProt P48449).
T1 sequence (whole entry): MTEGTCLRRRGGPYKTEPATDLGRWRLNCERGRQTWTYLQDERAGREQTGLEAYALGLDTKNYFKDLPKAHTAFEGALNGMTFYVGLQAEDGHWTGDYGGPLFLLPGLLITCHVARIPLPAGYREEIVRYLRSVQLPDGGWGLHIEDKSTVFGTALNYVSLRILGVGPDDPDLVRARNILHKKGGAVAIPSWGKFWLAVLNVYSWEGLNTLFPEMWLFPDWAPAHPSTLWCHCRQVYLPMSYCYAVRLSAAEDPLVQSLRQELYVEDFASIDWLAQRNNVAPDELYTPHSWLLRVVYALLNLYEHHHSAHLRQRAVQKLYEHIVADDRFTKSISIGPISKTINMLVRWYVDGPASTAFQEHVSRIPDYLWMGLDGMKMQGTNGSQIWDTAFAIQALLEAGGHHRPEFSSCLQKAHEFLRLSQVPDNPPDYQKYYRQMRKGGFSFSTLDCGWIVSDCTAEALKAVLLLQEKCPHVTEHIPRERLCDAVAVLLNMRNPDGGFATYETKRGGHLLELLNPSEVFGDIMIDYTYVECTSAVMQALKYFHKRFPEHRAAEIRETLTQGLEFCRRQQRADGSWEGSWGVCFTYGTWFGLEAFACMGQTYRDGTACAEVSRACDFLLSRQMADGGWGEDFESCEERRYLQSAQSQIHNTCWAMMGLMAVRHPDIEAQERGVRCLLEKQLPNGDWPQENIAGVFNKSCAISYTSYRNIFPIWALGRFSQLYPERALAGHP
Put plainly: Inhibition of OSC in human HL60 cells assessed as accumulation of 2,3-oxidosqualene by GC-MS method. In kind it is cell-based. Conditions: HL-60. The method, boiled down: (§3)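 Qualitative whole-cell screen: human HL-60 cells incubated with compound, then lysed and extracted; sterol pattern analysed by GC-MS. Enzyme target assigned from characteristic precursor accumulation: 2,3-oxidosqualene for OSC, 7-dehydrocholesterol for dehydrocholesterol reductase.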

Experiment [3] can be described thus: Cytotoxicity against human HL60 cells after 24 hrs by MTT assay. Format: cell-based. Conditions: HL-60, 24 h. The procedure, abridged:
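MTT assay on human leukaemia HL-60 cells, following Mosmann; cisplatin as reference; triplicate experiments.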
(In general: Formazan colour is commonly taken as a measure of viable cells.)

A short description of experiment [4]: Inhibition of Trypanosoma cruzi OSC expressed in recombinant Saccharomyces cerevisiae SMY8 using [14C]-(3S)-2,3-oxidosqualene as substrate. The procedure, abridged: as §1
In another experiment the test system is Nakaseomyces glabratus. In words: Inhibition of ergosterol biosynthesis in Candida glabrata DSM 11226 at 0.2 to 0.5 times MIC after 48 hrs by GC-MS analysis. In kind it is functional, organism-based. The procedure, abridged: as §2
A further experiment has as its target T2, Lanosterol synthase (Homo sapiens, UniProt P48449).
T2 sequence (P48449 whole entry): T1 sequence (whole entry)
In words: Inhibition of human OSC expressed in recombinant Saccharomyces cerevisiae SMY8 using [14C]-(3S)-2,3-oxidosqualene as substrate. The method, boiled down:
as §1

A short description of experiment [5]: Inhibition of Saccharomyces cerevisiae OSC expressed in recombinant Saccharomyces cerevisiae SMY8 using [14C]-(3S)-2,3-oxidosqualene as substrate.
For experiment [6], the target named is T3, 7-dehydrocholesterol reductase (Homo sapiens) (UniProt Q9UBM7).
T3 sequence (whole entry): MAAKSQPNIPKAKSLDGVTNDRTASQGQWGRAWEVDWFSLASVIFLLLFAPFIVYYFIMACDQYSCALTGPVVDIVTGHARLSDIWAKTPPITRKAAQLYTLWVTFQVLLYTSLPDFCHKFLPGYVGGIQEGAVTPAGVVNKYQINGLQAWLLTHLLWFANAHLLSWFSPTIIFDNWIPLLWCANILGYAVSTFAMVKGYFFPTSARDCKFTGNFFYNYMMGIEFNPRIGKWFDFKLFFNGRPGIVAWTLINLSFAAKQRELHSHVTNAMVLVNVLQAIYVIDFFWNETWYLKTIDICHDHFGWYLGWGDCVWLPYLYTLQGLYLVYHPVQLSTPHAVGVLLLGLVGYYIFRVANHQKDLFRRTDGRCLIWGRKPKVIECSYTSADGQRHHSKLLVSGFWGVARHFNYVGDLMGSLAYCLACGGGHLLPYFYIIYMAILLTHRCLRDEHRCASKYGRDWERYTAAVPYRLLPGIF
In words: Inhibition of 7-dehydrocholesterol reductase in human HL60 cells assessed as accumulation of 7-dehydrocholesterol by GC-MS method. To be noted: HL-60. In kind it is cell-based. The method, boiled down:
as §3

As a reminder, the IC50 is the midpoint of a concentration-inhibition curve.

Each structure is given as a SMILES string. Activity calls are given as the source filed them. No cut-off for these calls is given here.

In the case of `CN1CCC=C(c2ccc(CN(C)C/C=C/c3ccccc3)cc2)C1`, the IC50 is over 10 µM in experiment [1]; 680 nM in the experiment with HL-60; over 50 µM in experiment [3]; over 10 µM in [4]; 5280 nM on Lanosterol synthase. The inhibition entry in the experiment with Yarrowia lipolytica, in the experiment on Saccharomyces cerevisiae and in the experiment on Nakaseomyces glabratus was “inactive” in each case. The inhibition result in experiment [2] is “Active”.
`CC(C)CCN(C)Cc1ccc(C2=CCCN(C)C2)cc1` had an IC50 in experiment [3] of over 50 µM.
The same measure, in the same setting: as for `CC(C)CN(C)Cc1ccc(C2=CCCN(C)C2)cc1`, the figure is over 50 µM.
Turning to `CN1CCC=C(c2ccc(CN(C)Cc3ccc([N+](=O)[O-])cc3)cc2)C1`, the inhibition result in the experiment with Yarrowia lipolytica, in the experiment on Saccharomyces cerevisiae and with Nakaseomyces glabratus was “inactive” in each case. For the same molecule, the results for the IC50 (in the experiment on HL-60; in experiment [3]) were 2290 nM and 28 µM, respectively. Besides, in experiment [2], the inhibition result was “Active”.
Consider `C=CCN(C)CCCCCCOc1ccc(C(=O)c2ccc(Br)cc2)c(F)c1`, for which the IC50 in experiment [5] came to 900 nM; in the experiment on HL-60, 92 nM; in experiment [3], 8 µM. In experiment [2], the inhibition entry was “Active”.
Regarding `CC(C)CN(C)Cc1ccc(C2CCCN(C)C2)cc1` (racemic), the IC50 in experiment [3] was over 50 µM.
`CN1CCC=C(c2ccc(CN(C)Cc3ccc4ccccc4c3)cc2)C1`: the 50% inhibitory concentration (IC50) was over 10 µM in [1]; 370 nM with HL-60; over 50 µM in experiment [3]; over 10 µM in experiment [4]; over 10000 nM on Lanosterol synthase. In addition, the inhibition result in the experiment on Yarrowia lipolytica, with Saccharomyces cerevisiae and with Nakaseomyces glabratus was “inactive” in each case. For the same molecule, in experiment [2], the inhibition result was “Active”.
On to `CN(C/C=C/c1ccccc1)Cc1ccc(C2CCCN(C)C2)cc1` (configuration not stated), for which the IC50 in experiment [1] was over 10 µM; in the experiment on HL-60 it was 1100 nM; in experiment [3] it was over 50 µM; in [4], over 10 µM; at Lanosterol synthase it was 2060 nM. Further, the inhibition result in [2] is “Active”.
With `CN1CCC=C(c2ccc(CN(C)C/C=C/c3ccc([N+](=O)[O-])cc3)cc2)C1`, the inhibition entry with Yarrowia lipolytica, in the experiment with Saccharomyces cerevisiae and in the experiment on Nakaseomyces glabratus was “inactive” in each case. The IC50 in the experiment on HL-60 is 1280 nM; in experiment [3], over 50 µM. For the same molecule, the inhibition result in experiment [2] was “Active”.
As for `CN1CCCC(c2ccc3c(c2)CCC3N(C)Cc2ccc(Cl)cc2)C1` (racemic), the IC50 was over 10 µM in [1]; 140 nM in the experiment on HL-60; over 50 µM in [3]; over 10 µM in [4]; 4220 nM at Lanosterol synthase. The inhibition result with Yarrowia lipolytica, in the experiment on Saccharomyces cerevisiae and with Nakaseomyces glabratus was “inactive” in each case. In addition, the inhibition result in experiment [2] was “Active”.
In the case of `COc1ccc(CN(C)Cc2ccc(C3=CCCN(C)C3)cc2)cc1`, the half-maximal inhibitory concentration (IC50) in [3] was over 50 µM.
Take `CN1CCC=C(c2ccc(CN(C)CCCc3ccccc3)cc2)C1`: the inhibition result in the experiment on Yarrowia lipolytica, with Saccharomyces cerevisiae and in the experiment with Nakaseomyces glabratus was “inactive” in each case. Besides, the inhibition result in [2] was “Active”. Also, the IC50 in [3] is over 50 µM.
Consider `CN(C)Cc1ccc([C@H]2CC[C@H](N(C)C(=O)c3ccc(Cl)cc3)CC2)cc1`, for which the IC50 with HL-60 is 310 nM; in experiment [3], over 50 µM. In addition, in [2], the inhibition entry was “Active”.
On to `CN(Cc1ccc(C2CCCN(C)C2)cc1)Cc1ccc2ccccc2c1` (racemic), for which the IC50 in [1] was over 10 µM; in the experiment on HL-60, 1320 nM; in experiment [3], 40 µM; in experiment [4] it was over 10 µM; on Lanosterol synthase, 8510 nM. Besides, the inhibition entry in experiment [2] was “Active”.
On to `CN(Cc1ccc(Cl)cc1)Cc1cn(C2CCCN(C)C2)nn1` (racemic), for which the inhibition entry in [6] was “Active”. The same molecule showed an IC50 in [3] of over 50 µM.
With `CN1CCC(c2ccc(CN(C)Cc3ccc(Cl)cc3)cc2)CC1`, the half-maximal inhibitory concentration (IC50) is 4.83 µM in experiment [1]; 260 nM in the experiment with HL-60; over 50 µM in experiment [3]; over 10 µM in [4]; 510 nM at Lanosterol synthase. In addition, the inhibition result with Yarrowia lipolytica, in the experiment on Saccharomyces cerevisiae and with Nakaseomyces glabratus was “inactive” each time. Moreover, in experiment [2], the inhibition entry was “Active”.
In the case of `CN1CCC=C(c2ccc(CN(C)Cc3ccccc3)cc2)C1`, the half-inhibitory concentration (IC50) in experiment [3] was over 50 µM.
On the same count and under the same terms, as for `CN(C/C=C/c1ccccc1)Cc1ccc(-c2cccnc2)cc1`, the figure is 44 µM.
For `CN(CCCc1ccccc1)Cc1ccc(C2CCCN(C)C2)cc1` (racemic), in [2], the inhibition entry is “Active”. This molecule yielded a 50% inhibitory concentration (IC50) in experiment [3] of over 50 µM.
`CC(C)CCCN(C)Cc1ccc(C2=CCCN(C)C2)cc1`: the IC50 in experiment [3] was over 50 µM.
Still for that read-out and setting: as for `COC(=O)c1ccc(CN(C)Cc2ccc(C3=CCCN(C)C3)cc2)cc1`, the figure is over 50 µM; as for `CC(C)CCN(C)Cc1ccc(C2CCCN(C)C2)cc1` (racemic), over 50 µM; as for `CN(Cc1ccc(Cl)cc1)Cc1ccc(-c2cccnc2)cc1`, 21 µM.
Consider `CN(Cc1ccc(Cl)cc1)Cc1ccc(C2CCCN(C)C2)cc1` (configuration not stated), for which the 50% inhibitory concentration (IC50) in [1] was over 10 µM; in the experiment with HL-60, 1290 nM; in experiment [3], over 50 µM; in experiment [4], over 10 µM; at Lanosterol synthase it was 2060 nM. For the same molecule, in [2], the inhibition entry is “Active”.
With `CN1CCC=C(c2ccc(CN(C)Cc3ccc(Cl)cc3)cc2)C1`, the IC50 in experiment [1] was 6.35 µM; with HL-60, 2140 nM; in experiment [3], over 50 µM; in experiment [4], over 10 µM; on Lanosterol synthase, 2510 nM. The inhibition entry with Yarrowia lipolytica, in the experiment on Saccharomyces cerevisiae and in the experiment on Nakaseomyces glabratus was “inactive” throughout. Further, the inhibition result in [2] is “Active”.
In experiment [3], `CC(C)CCCN(C)Cc1ccc(C2CCCN(C)C2)cc1` (racemic) showed an IC50 of over 50 µM.

The values are drawn from ChEMBL document CHEMBL3763134, “Arylpiperidines as a new class of oxidosqualene cyclase inhibitors” (Eur J Med Chem, 2016).
